An excerpt weighted towards active compounds, which were near 2.3% of everything screened.
NR2F2 inh = inhibitors of human COUP-TFII (NR2F2); hit rate 0.7% among 370,000; inhibition, % at 8.6 µM; P24468; AID 686940; HEK293T NGFI-A luciferase reporter, luminescence;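 active = inhibition above a per-plate cutoff, mean inhibition of test wells between control levels plus 3 SD, cut at about 38% in these data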;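 note: cells cotransfected with COUP-TFII expression vector driving the NGFI-A reporter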
NR2E3 ag-1 = activates human photoreceptor nuclear receptor NR2E3 | Q9Y5X4 | GST-NR2E3/biotin-RetCOR TR-FRET, 1536-well | hit rate 0.12% among 320,000 | inhibition of corepressor binding, % at 4.78 µM;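 active = percent inhibition above the cutoff of mean plus 3 SD of all tested compounds, set per screening campaign, cut at about 20% in these data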
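Assay system: NR2E3–RetCOR corepressor complex. Quantity: 1.35 nM GST-NR2E3. Buffer or medium: pH 7.5 Tris-based buffer. Reagent: biotinylated RetCOR corepressor at 7 nM final. Schedule: 5 h at 4 °C. Detection: TR-FRET, emission read at 617 and 671 nm. Replicates: one well per compound, singlicate testing.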
GalR3 antag = antagonists of human GalR3; HEK293 GalR3-CNG cAMP membrane potential fluorescence; galR3 body fused to GalR1 C-terminus; inhibition, % at 3 µM; hit rate 0.44% among 360,000; AID 651719;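 active = inhibition above the screen-wide average plus 3 SD, cut at about 13% in these data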;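 note: forskolin and galanin both at EC90 stimulate the cells; cAMP rise reported by CNG channel membrane potential dye signal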
CHT inh = human CHT choline transport inhibition; Q9GZV3; CHT-expressing cells, membrane potential dye, choline response; stronger effect = lower value; B-score at 10 µM; hit rate 0.86% among 310,000; AID 488975;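 active = B-score over 3 SD under the library average, and starting fluorescence ratio not unusually high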;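 note: choline stimulus applied at its EC90 after an EC20 pre-addition; B-score computed on integrated fluorescence ratio after choline addition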
Target sequence (Q9GZV3 whole entry, looked up): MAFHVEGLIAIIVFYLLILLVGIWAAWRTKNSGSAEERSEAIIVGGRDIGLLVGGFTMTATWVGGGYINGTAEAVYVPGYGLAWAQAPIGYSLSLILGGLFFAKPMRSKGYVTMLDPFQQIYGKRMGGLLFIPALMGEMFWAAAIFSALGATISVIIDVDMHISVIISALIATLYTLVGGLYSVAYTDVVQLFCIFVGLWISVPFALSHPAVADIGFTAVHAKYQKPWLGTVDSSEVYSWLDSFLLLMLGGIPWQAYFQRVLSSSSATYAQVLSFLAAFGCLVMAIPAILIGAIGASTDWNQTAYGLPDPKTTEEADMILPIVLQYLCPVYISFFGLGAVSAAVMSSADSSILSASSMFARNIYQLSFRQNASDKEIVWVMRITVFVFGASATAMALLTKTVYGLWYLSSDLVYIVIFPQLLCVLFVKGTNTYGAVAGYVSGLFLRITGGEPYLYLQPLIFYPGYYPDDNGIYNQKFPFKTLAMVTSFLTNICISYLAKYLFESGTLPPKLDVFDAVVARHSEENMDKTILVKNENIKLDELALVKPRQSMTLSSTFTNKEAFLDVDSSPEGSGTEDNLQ
NR2E3 ag-2 = agonists of human NR2E3 nuclear receptor | AID 602229 | CHO-S Gal4-NCOR/VP16-NR2E3 two-hybrid, luciferase | Q9Y5X4 | hit rate 0.35% among 360,000 | inhibition of corepressor binding, % at 3.98 µM;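 active = inhibition above the mean of all tested compounds plus 3 SD, cut at about 70% in these data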;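 note: higher means lower luciferase signal from less NR2E3 corepressor binding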
CHT allo act = human CHT allosteric activation | Q9GZV3 | CHT-expressing cells, membrane potential dye, choline EC20; stronger effect = higher value; LV-AA mutant CHT in HEK293 cells | B-score at 10 µM | hit rate 0.49% among 310,000 | AID 488977;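 active = initial fluorescence not abnormally high and integrated response B-score, plate-corrected, over 3 SD above library mean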
NR2E3 ag conf = NR2E3 agonism confirmed in two-hybrid assay; shares compounds with NR2E3 ag-2; CHO-S mammalian two-hybrid NR2E3-NCOR, luciferase luminescence; hit rate 51% among 2,300; inhibition, % at 3.98 µM; AID 624378;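 active = average inhibition above a cutoff equal to the mean inhibition of all tested compounds plus one SD, cut at about 70% in these data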
VP16 counter = reduces GAL4-VP16 reporter signal in NR2E3 counterscreen | hit rate 29% among 2,300 | shares compounds with NR2E3 ag-2 | CHO-S GAL4-VP16 luciferase reporter, luminescence | inhibition, % at 3.98 µM;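 active = mean inhibition above a cutoff equal to the average over all tested compounds plus one standard deviation, cut at about 70% in these data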;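 note: luciferase from a UAS reporter driven by GAL4-VP16 transactivation; higher means less reporter light so more repression of VP16 activity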
Hits are given with their value; 0 = inactive; - = no result given.

SMILES	NR2F2 inh	NR2E3 ag-1	GalR3 antag	CHT inh	NR2E3 ag-2	CHT allo act	NR2E3 ag conf	VP16 counter
CCCC[C@H](C(=O)N(C)c1cccc(OC)c1)[C@@H](O)c1ccc(C(C)=O)cc1	0	-	-	-	-	-	-	-
Cc1ccc(NS(=O)(=O)c2ccc(Cl)s2)nc1	0	0	0	0	0	0	-	-
CCCCOCCCNC(=O)C[C@H]1C[C@@]2(C(=O)OC)C(=C[C@H](C(C)C)O[C@@H]2C2CC2)N(CCc2ccc(OC)c(OC)c2)C1=O	0	-	-	-	-	-	-	-
Cc1ccccc1CS(=O)(=O)Cc1ccc(C(=O)Nc2ccccc2C)o1	0	-	-	-	-	-	-	-
Cc1cc(/C=N/n2cnnc2)c(C)n1-c1ccc(OCc2ccccc2F)cc1	0	0	0	0	0	0	96	79
O=C(NC1CCCCN(Cc2cccc(F)c2)C1=O)c1ccc(-c2ccccc2)cc1 (stereo not given)	0	-	-	-	-	-	-	-
COC1=C(OC)C(=O)C(CCCCCCCCCCO)=C(C)C1=O	0	-	0	-	0	-	0	0
N#CC1=C(N)Oc2c(ccc3cccnc23)C1c1cccnc1 (stereo not given)	0	0	0	0	0	0	-	-
O=C1NC(=S)SC1=Cc1ccccc1Br	0	-	0	-	74	-	95	72
Cc1cc(Nc2cccc(F)c2)nc(NCc2ccccc2)n1	0	0	0	0	83	0	92	0
C=CCn1c(C)cc(C(=O)CN2C(=O)c3ccccc3S2(=O)=O)c1C	-	0	-	-	0	-	76	0
COc1ccc(N/C(N)=N/c2nc(C)cc(C)n2)cc1	0	-	0	-	0	-	-	-
CCOc1ccc(-c2cc(C(=O)NCCOC)[nH]n2)c(C)c1	0	-	0	-	0	-	-	-
COc1cc(CCc2ccccc2)c(C(=O)O)c(O)c1CC=C(C)C	0	-	0	-	84.9	-	99.2	78.4
Cc1ccc(S(=O)(=O)Nc2cccnc2)cc1C	0	0	0	0	0	0	-	-
O=NN(CC(=O)NNc1ccccc1)CC(=O)NNc1ccccc1	0	-	0	-	73	-	74	0
CCC(=O)Nc1sc(Cc2ccc3c(c2)OCO3)c(C)c1C(N)=O	0	0	0	0	0	0	-	-
COc1ccc(S[C@]2(C(=O)N3CCCC3)CC(=O)N(c3ccccc3OC)[C@@H]2c2ccc(OC)cc2)cc1	0	-	-	-	-	-	-	-
Cc1c(C#N)c2ncn(CCCN(C)C)c(=O)c2n1-c1ccccc1	0	0	0	0	90	0	0	0
O=C(NC1CC1)C1=C[C@@H](c2ccc(C(F)(F)F)cc2)C[C@@H](OCc2ccc(CO)cc2)O1	0	0	0	0	0	0	-	-
CC(NC(=O)c1cccc(Cl)c1)C1CC2CCC1C2 (stereo not given)	0	0	0	0	0	0	-	-
CC(C)OC(=O)CCCCCN1C(=O)CSC1=S	0	0	0	0	0	0	-	-
O=C(Nc1ccccc1)c1cccc(N2C(=O)C3C4C=CC(C4)C3C2=O)c1 (stereo not given)	0	0	0	0	0	0	-	-
O=C(Nc1nc2ncccn2c1-c1ccc(C(F)(F)F)cc1)C1CC1	0	-	-	-	-	-	-	-
Cc1cccc(-n2ncc3c2CCCC3NC(=O)CN2CCOC2=O)c1C (stereo not given)	0	0	0	0	0	0	-	-
O=C1NC(=S)NC1=Cc1ccccc1O	0	-	0	-	0	-	-	-
O=C(CSc1nc2ccccc2o1)Nc1cc(C(F)(F)F)ccc1N1CCOCC1	0	0	0	0	0	0	-	-
COc1ccc(N2CCN(C(=O)c3ccc(NS(=O)(=O)c4cccc(F)c4)cc3)CC2)cc1	0	0	0	0	0	0	-	-

Assay outcomes from PubChem BioAssay.
